Source: ChEMBL document CHEMBL1142632, “A new bioactive sesterterpene and antiplasmodial alkaloids from the marine sponge hyrtios cf. erecta” (J Nat Prod, 2000)
≈ marks a conversion by molar mass, not a printed value. Calls of active or inactive are those of the source. No cut-off for these calls is given here.

How the values were obtained:
Microbotryum violaceum = experiment: Antifungal activity against Ustilago violacea at 50 ug by agar diffusion assay; format: functional; details: read-out: IZ
Method in brief: (§1)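 Agar diffusion: crude extracts and pure compounds applied at 50 µg per disk; growth inhibition read as zone diameter (mm).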

[1] = target: Tyrosine-protein kinase Lck (Homo sapiens) (UniProt P06239); experiment: Inhibition of p56 LCK activity at 0.5 mM; parameters: scale not given: the % may be the effect or the level left
Method in brief: (§2)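 Nonradioactive ELISA-based tyrosine kinase assay. Samples in DMSO/H2O (1:1) were incubated with 1 U p56lck, 1 µM tyrosine kinase substrate II, 1 mM ATP and 10 mM MgCl2 at 30 °C for 60 to 80 min. Buffers: 20% dilution buffer (HEPES, pH 7.0) and 20% assay buffer (Tris, pH 7.5, with Na3VO4). Absorbance read at 415 nm as residual activity.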

Plasmodium falciparum [2] = experiment: Antiplasmodial activity against chloroquine-sensitive Plasmodium falciparum NF54; format: functional, organism-based
Method in brief: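 In vitro assay against P. falciparum strain NF54, of unknown origin and susceptible to standard antimalarials. Chloroquine and artemisinin were run as positive controls.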

Plasmodium falciparum [3] = experiment: Antiplasmodial activity against chloroquine, pyrimethamine-resistant Plasmodium falciparum K1; format: functional, organism-based
Method in brief: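 In vitro assay against P. falciparum strain K1, a Thailand isolate resistant to chloroquine and pyrimethamine. Chloroquine and artemisinin were run as positive controls.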

Hepatovirus A [4] = experiment: Antiviral activity against HAV cytHB1.1 in FRhK4 cells assessed as effect on cytopathogenic effect at 0.038 ug/mL after 21 days by immunofluorescence analysis; format: functional, organism-based
Method in brief: (§3)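 FRhK-4 cells in 96-well plates were used. For line 5, cells were inoculated with 2 × 10^7 TCID50/ml HAVcytHB1.1. For line 4, cells were persistently infected with HAV/7. Morphology (cytopathogenicity) was checked microscopically over 21 days, and HAV antigen was detected by immunofluorescence after 21 days.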

Hepatovirus A [5] = experiment: Antiviral activity against HAV 7 in FRhK4 cells assessed as effect on cytopathogenic effect at 0.038 ug/mL after 21 days by immunofluorescence analysis; format: functional, organism-based; method in brief: as §3
[6] = target: Human immunodeficiency virus type 1 reverse transcriptase (Human immunodeficiency virus 1) (UniProt Q72547); experiment: Inhibition of HIV1 reverse transcriptase assessed as enzyme residual activity at 0.12 mM
Method in brief: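 Nonradioactive ELISA-based reverse transcriptase assay. Reaction mixture held 1 ng recombinant HIV-1-RT. Samples were dissolved in 10% DMSO/lysis buffer. Read-out was residual enzyme activity.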

Escherichia coli = experiment: Antibacterial activity against Escherichia coli at 50 ug by agar diffusion assay; format: functional; details: read-out: IZ; method in brief: as §1
[7] = Cytotoxicity against rat L6 cells; format: cell-based; details: read-out: MIC
[8] = target: Tyrosine-protein kinase Lck (Homo sapiens) (UniProt P06239); experiment: Inhibition of p56 LCK activity at 0.7 mM; parameters: scale not given: the % may be the effect or the level left; method in brief: as §2
[9] = test system: Trypanosoma brucei rhodesiense; experiment: Antitrypanosomal activity against Trypanosoma brucei subsp. rhodesiense; format: functional, organism-based
Priestia megaterium = experiment: Antibacterial activity against Bacillus megaterium at 50 ug by agar diffusion assay; format: functional; details: read-out: IZ; method in brief: as §1
[10] = target: Tyrosine-protein kinase Lck (Homo sapiens) (UniProt P06239); experiment: Inhibition of p56 LCK activity at 0.3 mM; parameters: scale not given: the % may be the effect or the level left; method in brief: as §2
[11] = Cytotoxicity against mouse peritoneal macrophages; format: cell-based, Macrophage; details: read-out: MIC
[12] = target: Tyrosine-protein kinase Lck (Homo sapiens) (UniProt P06239); experiment: Inhibition of p56 LCK activity at 0.6 mM; parameters: scale not given: the % may be the effect or the level left; method in brief: as §2

Chain of Tyrosine-protein kinase Lck (Homo sapiens) (P06239 2-509 limits assumed): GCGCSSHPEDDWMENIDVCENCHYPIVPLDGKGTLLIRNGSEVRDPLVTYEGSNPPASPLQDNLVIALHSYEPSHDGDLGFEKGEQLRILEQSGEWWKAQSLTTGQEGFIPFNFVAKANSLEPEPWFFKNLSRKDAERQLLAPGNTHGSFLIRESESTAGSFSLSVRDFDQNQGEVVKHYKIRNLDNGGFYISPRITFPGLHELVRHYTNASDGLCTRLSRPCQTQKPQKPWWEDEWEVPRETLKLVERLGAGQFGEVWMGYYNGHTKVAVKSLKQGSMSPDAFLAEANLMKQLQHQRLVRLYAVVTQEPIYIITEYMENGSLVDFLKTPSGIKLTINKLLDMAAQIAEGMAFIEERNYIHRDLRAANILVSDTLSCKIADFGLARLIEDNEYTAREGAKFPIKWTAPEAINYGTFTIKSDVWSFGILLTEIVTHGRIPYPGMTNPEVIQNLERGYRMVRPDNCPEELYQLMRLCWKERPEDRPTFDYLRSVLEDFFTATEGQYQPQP

Q: With `CC1=C(CC/C(C)=C/CC/C(C)=C/CCC2=CCOC2=O)C(C)(C)CCC1` as the compound, how does the zone of inhibition at 50 µg/disc (Microbotryum violaceum) read?
A: The zone of inhibition at 50 µg/disc was 2 mm.

Q: With `CC1=C(CC/C(C)=C/CC/C(C)=C/CCC2=CCOC2=O)C(C)(C)CCC1=O` as the compound, how does the Activity [1] read?
A: Its Activity is 45%.

Q: For `C[C@@H]1CC[C@H]2[C@@H](C)C(=O)O[C@@H]3O[C@@]4(C)CC[C@@H]1[C@]32OO4` [ARTEMISININ], which IC50 (Plasmodium falciparum [2]) is on record?
A: Its IC50 is 0.002 µg/mL (≈ 7.08 nM).

Q: And the IC50 (Plasmodium falciparum [3])?
A: Its IC50 is 0.001 µg/mL (≈ 3.54 nM).

Q: Which results are given for `O=C1c2ccccc2-[n+]2ccc3c([nH]c4ccccc43)c21.[Cl-]` [FASCAPLYSIN CHLORIDE]?
A: Activity (Hepatovirus A [4]): Active; Activity (Hepatovirus A [5]): Active; Activity [6]: 10%; zone of inhibition at 50 µg/disc (Escherichia coli): 6 mm; IC50 (Plasmodium falciparum [2]): 0.034 µg/mL; MCC [7]: 2.5 µg/mL; Activity [8]: 10%; IC50 [9]: 630 nM; zone of inhibition at 50 µg/disc (Priestia megaterium): 10 mm; IC50 (Plasmodium falciparum [3]): 0.05 µg/mL

Q: Which results are given for `CC(=O)CC1(O)c2ccccc2-[n+]2ccc3c([nH]c4ccccc43)c21.[Cl-]` (configuration not stated) [HOMOFASCAPLYSIN A]?
A: Activity [10]: 44%; MCC [11]: 30 µg/mL; Activity [12]: 8%; zone of inhibition at 50 µg/disc (Escherichia coli): 9 mm; IC50 (Plasmodium falciparum [2]): 0.024 µg/mL; MCC [7]: 1.1 µg/mL; zone of inhibition at 50 µg/disc (Priestia megaterium): 11 mm; IC50 (Plasmodium falciparum [3]): 0.014 µg/mL
